Calls of active or inactive are those of the source. The rule behind the calls is not given here.
Assays:
[1] = target: T1, Amine oxidase [flavin-containing] A (Homo sapiens, UniProt P21397); assay: Inhibition of human recombinant MAOA expressed in microsomes of baculovirus-infected insect cell using kynuramine as substrate preincubated for 20 mins followed by protein addition measured after 30 mins by fluorescence assay
T1 sequence (P21397 whole entry): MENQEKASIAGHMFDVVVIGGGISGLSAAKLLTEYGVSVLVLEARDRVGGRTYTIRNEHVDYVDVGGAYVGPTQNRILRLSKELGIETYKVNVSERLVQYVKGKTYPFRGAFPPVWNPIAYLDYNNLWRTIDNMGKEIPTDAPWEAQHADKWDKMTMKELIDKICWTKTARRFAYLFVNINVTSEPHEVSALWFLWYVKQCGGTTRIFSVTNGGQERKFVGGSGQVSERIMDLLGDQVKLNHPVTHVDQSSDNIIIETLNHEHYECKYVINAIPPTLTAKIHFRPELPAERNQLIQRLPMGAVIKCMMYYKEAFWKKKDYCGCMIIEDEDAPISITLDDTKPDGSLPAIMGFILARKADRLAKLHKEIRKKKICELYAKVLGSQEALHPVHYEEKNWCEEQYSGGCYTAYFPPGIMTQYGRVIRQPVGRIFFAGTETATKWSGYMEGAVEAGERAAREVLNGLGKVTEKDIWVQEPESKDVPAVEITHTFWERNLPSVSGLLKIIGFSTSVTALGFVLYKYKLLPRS
Outline: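 Recombinant human MAO A (baculovirus-infected insect cell microsomes) with kynuramine substrate; inhibitor preincubated 20 min at 37 °C, enzyme then added and incubated 30 min more. Fluorescence at ex/em 320/400 nm. Triplicates, three independent experiments.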

Acetylcholinesterase [2] = target: T2, Acetylcholinesterase (Electrophorus electricus, UniProt O42275); assay: Mixed-type inhibition of electric eel AChE using S-acetylthiocholine as substrate preincubated for 20 mins followed by substrate addition measured for 5 mins by Lineweaver-Burk plot method
T2 sequence (O42275 whole entry): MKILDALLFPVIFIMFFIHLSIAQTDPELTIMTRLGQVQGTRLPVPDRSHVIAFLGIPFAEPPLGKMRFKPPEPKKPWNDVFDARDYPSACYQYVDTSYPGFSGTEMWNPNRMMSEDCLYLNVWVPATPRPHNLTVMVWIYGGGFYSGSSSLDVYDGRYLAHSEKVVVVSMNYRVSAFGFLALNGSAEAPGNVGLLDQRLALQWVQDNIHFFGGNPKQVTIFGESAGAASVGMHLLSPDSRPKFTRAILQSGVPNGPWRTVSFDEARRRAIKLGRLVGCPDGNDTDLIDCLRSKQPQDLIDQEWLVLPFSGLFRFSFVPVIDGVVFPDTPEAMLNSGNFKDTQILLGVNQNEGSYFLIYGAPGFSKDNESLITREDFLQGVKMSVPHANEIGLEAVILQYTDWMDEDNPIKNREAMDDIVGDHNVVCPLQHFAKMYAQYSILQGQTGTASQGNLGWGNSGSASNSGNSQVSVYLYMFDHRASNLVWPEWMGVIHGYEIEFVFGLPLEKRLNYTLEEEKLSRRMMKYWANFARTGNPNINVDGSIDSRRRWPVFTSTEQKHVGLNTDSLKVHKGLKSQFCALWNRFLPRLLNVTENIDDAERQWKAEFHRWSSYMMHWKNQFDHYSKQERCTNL

Acetylcholinesterase [3] = target: T2, Acetylcholinesterase; assay: Inhibition of electric eel AChE using acetylthiocholine iodide as substrate preincubated for 20 mins followed by substrate addition measured for 5 mins by spectrophotometric Ellman's method
Cholinesterase = Cholinesterase (Equus caballus, UniProt P81908); assay: Inhibition of equine serum BChE using butyrylthiocholine iodide as substrate preincubated for 20 mins followed by substrate addition measured for 5 mins by spectrophotometric Ellman's method
Chain of Cholinesterase (P81908 whole entry): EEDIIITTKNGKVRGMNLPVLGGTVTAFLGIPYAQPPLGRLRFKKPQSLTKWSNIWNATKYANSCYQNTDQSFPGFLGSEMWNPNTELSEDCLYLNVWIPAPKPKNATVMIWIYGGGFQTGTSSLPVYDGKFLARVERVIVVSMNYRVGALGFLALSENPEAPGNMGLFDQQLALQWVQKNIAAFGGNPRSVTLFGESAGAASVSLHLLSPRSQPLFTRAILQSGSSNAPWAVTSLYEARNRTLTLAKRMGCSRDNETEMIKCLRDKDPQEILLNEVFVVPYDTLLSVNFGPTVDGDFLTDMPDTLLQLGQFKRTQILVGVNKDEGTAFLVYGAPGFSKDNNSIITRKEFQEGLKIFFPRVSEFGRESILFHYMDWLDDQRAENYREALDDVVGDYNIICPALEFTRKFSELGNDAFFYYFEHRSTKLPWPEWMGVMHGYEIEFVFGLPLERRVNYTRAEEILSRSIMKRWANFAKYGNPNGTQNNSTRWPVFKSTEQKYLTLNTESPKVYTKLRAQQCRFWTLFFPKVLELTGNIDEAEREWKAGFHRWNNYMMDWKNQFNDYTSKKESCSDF
Outline: (§1)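 BChE from equine serum (13 U/mg), Ellman spectrophotometric method run in 96-well format. Seven inhibitor concentrations, 10^-4 to 10^-10 M, each in triplicate. IC50 from non-linear regression of response against log(concentration). […] Mean of three independent experiments.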

SH-SY5Y [4] = assay: Cytotoxicity against human SH-SY5Y cells assessed as inhibition of cell growth after 24 hrs by MTT assay; format: cell-based
Outline: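 SH-SY5Y cells exposed 24 h at 37 °C to 0.1, 1, 5, 10 and 50 µM; viability read by MTT at 570 nm versus untreated cells. […] Means ± SD, n = 3.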

[5] = Apparent permeability across apical to basolateral side in MDCK2-MDR1 cells at 5 to 75 uM by UV-visible spectroscopic method; format: ADME, cell-based, Canis lupus familiaris; details: dog, MDCK-MDR1
Outline: (§2)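 Acceptor concentrations measured by UV–visible spectroscopy against PBS calibration curves linear over 5–75 µM. Papp (cm/sec) = (VA/(area × time)) × ([drug]acceptor/[drug]initial). Triplicates, three experiments.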

[6] = Apparent permeability across basolateral to apical side in MDCK2-MDR1 cells at 5 to 75 uM by UV-visible spectroscopic method; format: ADME, cell-based, Canis lupus familiaris; details: dog, MDCK-MDR1; outline: as §2
[7] = Efflux ratio of apparent permeability across basolateral to apical side over apical to basolateral side in MDCK2-MDR1 cells at 5 to 75 uM by UV-visible spectroscopic method; format: ADME, cell-based, Canis lupus familiaris; details: dog, MDCK-MDR1
Outline: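 Canine kidney MDCKII-MDR1 cells (retrovirally transfected with human MDR1 cDNA), cultured in DMEM and seeded at 100000 cells/cm2 on 0.4 µm-pore Transwell inserts. […] Apical-to-basolateral and basolateral-to-apical transport were measured, with compound quantified by UV-vis absorbance against PBS calibration curves (5–75 µM). ER = Papp BL-AP / Papp AP-BL. Triplicates, three experiments.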

[8] = Kinetic aqueous solubility of the compound in Tris-HCl buffer at pH 7.4 by turbidimetric method; format: physicochemical; details: for log(Kinetic_solubility): buffer
Outline: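 DMSO stocks added in portions to 50 mM Tris-HCl pH 7.4 at room temperature. Light scattering read as UV absorbance increase at 580–780 nm; solubility from a bilinear fit of absorbance versus µL DMSO. Reported as logS (mol/L), mean ± SEM of three independent assays.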

[9] = Lipophilicity index, Log K of the compound at 1 mM by RP-HPLC method; format: physicochemical; details: 1000 µM
[10] = target: T1, Amine oxidase [flavin-containing] A; assay: Inhibition of human recombinant MAOA expressed in microsomes of baculovirus-infected insect cell at 10 uM using kynuramine as substrate preincubated for 20 mins followed by protein addition measured after 30 mins by fluorescence assay relative to control; details: 0.5 h
Outline: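 Recombinant human MAO A (baculovirus-infected insect cell microsomes) with kynuramine substrate; inhibitor preincubated 20 min at 37 °C, enzyme then added and incubated 30 min more. Fluorescence at ex/em 320/400 nm. […] Triplicates, three independent experiments.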

[11] = target: T3, Amine oxidase [flavin-containing] B (Homo sapiens, UniProt P27338); assay: Inhibition of human recombinant MAOB expressed in microsomes of baculovirus-infected insect cell using kynuramine as substrate preincubated for 20 mins followed by protein addition measured after 30 mins by fluorescence assay
T3 sequence (P27338 whole entry): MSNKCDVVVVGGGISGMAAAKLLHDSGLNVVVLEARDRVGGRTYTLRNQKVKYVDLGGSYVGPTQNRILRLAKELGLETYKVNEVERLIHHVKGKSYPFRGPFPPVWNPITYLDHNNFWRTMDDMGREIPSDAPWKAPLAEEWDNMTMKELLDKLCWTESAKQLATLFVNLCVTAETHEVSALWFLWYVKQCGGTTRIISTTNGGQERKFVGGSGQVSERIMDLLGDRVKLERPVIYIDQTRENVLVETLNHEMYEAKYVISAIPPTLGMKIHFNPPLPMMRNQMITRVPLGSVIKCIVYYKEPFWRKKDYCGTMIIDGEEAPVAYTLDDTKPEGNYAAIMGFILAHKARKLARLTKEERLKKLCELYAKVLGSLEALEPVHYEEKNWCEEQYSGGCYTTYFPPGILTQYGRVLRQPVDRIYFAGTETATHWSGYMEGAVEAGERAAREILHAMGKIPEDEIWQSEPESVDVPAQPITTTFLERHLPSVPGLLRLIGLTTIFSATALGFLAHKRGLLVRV

[12] = target: Cholinesterase (Equus caballus) (UniProt P81908); assay: Inhibition of equine serum BChE at 10 uM using butyrylthiocholine iodide as substrate preincubated for 20 mins followed by substrate addition measured for 5 mins by spectrophotometric Ellman's method relative to control; outline: as §1
Chain of Cholinesterase (Equus caballus) (P81908 whole entry): as the sequence (P81908 whole entry) above

SH-SY5Y [13] = assay: Neuroprotective activity against H2O2-induced oxidative injury in human SH-SY5Y cells assessed as increase in cell viability at 1 to 10 uM after 24 hrs by MTT assay; format: functional, cell-based
Outline: (§3)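 SH-SY5Y cells incubated 24 h with compound at 1 or 10 µM together with H2O2 300 µM, oligomycin-A 10 µM or rotenone 20 µM. Viability by MTT, as % of cells given neither insult nor compound. Triplicates, three repeats; mean ± SD; two-way ANOVA with Bonferroni post hoc test.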

SH-SY5Y [14] = assay: Neuroprotective activity against oligomycin-A-induced oxidative injury in human SH-SY5Y cells assessed as increase in cell viability at 1 uM after 24 hrs by MTT assay; format: functional, cell-based; outline: as §3
SH-SY5Y [15] = assay: Neuroprotective activity against oligomycin-A-induced oxidative injury in human SH-SY5Y cells assessed as increase in cell viability at 10 uM after 24 hrs by MTT assay; format: functional, cell-based; outline: as §3
SH-SY5Y [16] = assay: Neuroprotective activity against rotenone-induced oxidative injury in human SH-SY5Y cells assessed as increase in cell viability at 1 uM after 24 hrs by MTT assay; format: functional, cell-based; outline: as §3
SH-SY5Y [17] = assay: Neuroprotective activity against rotenone-induced oxidative injury in human SH-SY5Y cells assessed as increase in cell viability at 10 uM after 24 hrs by MTT assay; format: functional, cell-based; outline: as §3

With `Cc1c(C)c2ccc(OCC3CCCN(Cc4ccccc4)C3)cc2oc1=O.Cl` (racemic) the IC50 [1] was 2810 nM, the Ki (Acetylcholinesterase [2]) was 1370 nM and the IC50 (Acetylcholinesterase [3]) was 1030 nM. For the same compound, the IC50 (Cholinesterase) was 3410 nM, the IC50 (SH-SY5Y [4]) was 44000 nM and the Papp A→B at up to 75 µM [5] was 24.3 ×10⁻⁶ cm/s. It also gave a Papp B→A at up to 75 µM [6] of 14.8 ×10⁻⁶ cm/s, an efflux ratio at up to 75 µM [7] of 0.61 and a solubility kinetic ([8]; Tris-HCl buffer, read-out: Kinetic_solubility) of 119 µM. The “log(Kinetic_solubility)” value [8] was -3.92 and the “log K” value [9] was 2.01.
Work on `Cc1c(C)c2ccc(OCC3CCN(Cc4ccc(Cl)cc4)CC3)cc2oc1=O` yielded an inhibition at 10 µM [10] of 37%, an IC50 [11] of 614 nM and an IC50 (Acetylcholinesterase [3]) of 9570 nM. For the same compound, the inhibition [12] was 19%.
Work on `Cc1c(C)c2ccc(OCC3CCCN(Cc4cccc(Br)c4)C3)cc2oc1=O.Cl` (racemic) yielded an IC50 [1] of 810 nM, an IC50 [11] of 110 nM and an IC50 (Acetylcholinesterase [3]) of 1910 nM. For the same compound, the Papp A→B at up to 75 µM [5] was 0.84 ×10⁻⁶ cm/s, the Papp B→A at up to 75 µM [6] was 2.16 ×10⁻⁶ cm/s and the efflux ratio at up to 75 µM [7] was 2.56.
For `Cc1c(C)c2ccc(OCC3CCCN(C)C3)cc2oc1=O.Cl` (racemic), the IC50 [1] was 9330 nM, the IC50 [11] was 137 nM and the IC50 (Acetylcholinesterase [3]) was 800 nM. For the same compound, the inhibition [12] was 19%, the IC50 (SH-SY5Y [4]) was 30000 nM and the Activity (SH-SY5Y [13]) was “Active”. The Activity (SH-SY5Y [14]) was “inactive”, the Activity (SH-SY5Y [15]) was “inactive” and the Activity (SH-SY5Y [16]) was “Active”. For the same compound, the Activity (SH-SY5Y [17]) was “Active”, the Papp A→B at up to 75 µM [5] was 22.3 ×10⁻⁶ cm/s and the Papp B→A at up to 75 µM [6] was 20.2 ×10⁻⁶ cm/s. The efflux ratio at up to 75 µM [7] was 0.9, the “log(Kinetic_solubility)” value [8] was -3.67 and the “log K” value [9] was 1.14.
